One data set deals with Escherichia coli B. The data set can be described thus: Competitive inhibition of Escherichia coli B H2-pteroate synthetase assessed as decrease in H2-pteroate formation using [7-14C]-PABA as substrate treated with enzyme for 10 mins prior to substrate challenge for 40 mins by radioassay method. The essentials: (§1)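 Cell-free extract of E. coli B (400-600 ug protein) was preincubated 10 min at 37 °C with 0.5 umol ATP, 2 umol MgCl2, 0.5 mg ascorbate, 0.1 mmol Tris-HCl pH 8.0 and 20 nmol 2-amino-4-hydroxy-6-hydroxymethyl-7,8-dihydropteridine in 0.45 ml. [7-14C]-PABA was then added and incubation ran 40 min. The reaction was stopped with citric acid phosphate buffer pH 3.8, free PABA was ether-extracted, and aqueous radioactivity was counted.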

Data set [1] can be described thus: Dissociation constant, pKa of the compound. The format is physicochemical.
The subject of another data set is Escherichia coli. Nature of the data set: Antibacterial activity against Escherichia coli 273 assessed as growth inhibition at 1 mM after 22 hrs. Format: functional, organism-based. The essentials: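 PABA-requiring E. coli 273 was grown across a range of PABA concentrations with compound at 1 mM, and growth was read after 22 h of incubation.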
Data set [2] in a line: Competitive inhibition of Escherichia coli B H2-pteroate synthetase assessed as decrease in H2-pteroate formation using [7-14C]-PABA as substrate treated with enzyme for 10 mins prior to substrate challenge for 40 mins by Dixon plot analysis. The procedure, abridged: as §1

The source made the active and inactive calls. No cut-off for these calls is given here.

As a reminder, the pKa is the pH at which an ionisable group is half protonated. As to `Nc1ccc(C(=O)c2ccccc2)cc1`, the Inhibition index in the data set on Escherichia coli B came to 800. Besides, in data set [1], the pKa was 2.24.
Regarding `CCOC(=O)CC[C@H](NC(=O)c1ccc(N)cc1)C(=O)OCC`, the Inhibition index in the data set on Escherichia coli B turned out to be 600.
On the same count and under the same terms, the result for `CCC(=O)c1ccc(N)cc1` reads 180.
The same measure, in the same setting: for `Nc1ccc(C(=O)NCC(=O)O)cc1` the value was 260; for `COC(=O)CNC(=O)c1ccc(N)cc1`, 550; for `NC(=O)c1ccc(N)cc1`, 53.
Same read-out and setting: the result for `Nc1ccc(C(=O)NCCc2ccccc2)cc1` reads 800; that for `CCOC(=O)CC(=O)c1ccc(N)cc1`, 105.
`Nc1ccc(C(=O)Nc2ccccc2)cc1`: the Inhibition index with Escherichia coli B was 600.
On the same count and under the same terms, the result for `Nc1ccc(C(=O)CC(C(=O)O)c2ccccc2)cc1` (stereo in doubt; 25) reads 480.
Take `Nc1ccc(C(=O)CC(C(=O)O)c2ccccc2)cc1` (racemic) [listing 1 of 2 here]: the Inhibition index with Escherichia coli B worked out at 74. In addition, in the data set with Escherichia coli, the “growth inhibition (GI)” value was “inactive”.
On to `CCOC(=O)c1ccc(N)cc1` [BENZOCAINE], for which, in the data set on Escherichia coli B, the Inhibition index was determined as 600. The compound also registered a pKa in data set [1] of 2.5.
As for `Nc1ccc(CC(=O)O)cc1`, the pKa in data set [1] is 3.6.
`CCOC(=O)CCC(=O)c1ccc(N)cc1`: the Inhibition index in the data set with Escherichia coli B came out at 460.
Regarding `CC(=O)c1ccc(N)cc1`, the Inhibition index with Escherichia coli B was determined as 210. Further, the pKa in data set [1] amounted to 2.5.
As for `Nc1ccc(C(=O)CC(C(=O)O)c2ccccc2)cc1` (stereo in doubt; 26), the Inhibition index in the data set with Escherichia coli B was determined as 40.
As for `COC(=O)c1ccc(N)cc1`, in the data set on Escherichia coli B, the Inhibition index turned out to be 450. Besides, the pKa in data set [1] was 2.46.
In the case of `CNC(=O)c1ccc(N)cc1`, the Inhibition index in the data set on Escherichia coli B came to 120.
What is called Ki is a measure of affinity in units of concentration, obtained from inhibition or displacement. In the case of `Nc1ccc(C(=O)N[C@@H](CCC(=O)O)C(=O)O)cc1`, in the data set on Escherichia coli B, the Inhibition index was determined as 76. The Ki in data set [2] stood at 170 µM.
Regarding `CN(C)C(=O)c1ccc(N)cc1`, the Inhibition index in the data set with Escherichia coli B worked out at 400.
With `Nc1ccc(C(=O)CC(C(=O)O)c2ccccc2)cc1` (racemic) [listing 2 of 2 here], the Ki in data set [2] is 150 µM.
With `Nc1ccc(C(=O)CCC(=O)O)cc1`, in the data set with Escherichia coli B, the Inhibition index stood at 55. Also, the “growth inhibition (GI)” value in the data set with Escherichia coli was “inactive”. For the same compound, in data set [2], the Ki came to 130 µM.
On to `Cc1ccc(N)cc1`, for which, in data set [1], the pKa was found to be 5.1.
`Nc1ccc(C(=O)N[C@H](CCC(=O)O)C(=O)O)cc1`: the Inhibition index in the data set on Escherichia coli B amounted to 250.
The same measure, in the same setting: for `Nc1ccc(C(=O)NCCCC(=O)O)cc1` the value was 700.

Values taken from ChEMBL document CHEMBL3272340, “P-Aminobenzoic acid derivatives as inhibitors of the cell-free H2-pteroate synthesizing system of Escherichia coli” (J Med Chem, 1977).
